Screening data: PubChem, Broad Institute
Only some compounds are listed: those with a hit (about 2.5% of all), similar ones and a draw of the others.
PglD DTNB: blocks C. jejuni PglD acetyltransferase activity; purified PglD enzyme, DTNB colorimetric CoA detection; inhibition, % at 12.5 µM; 0.098% of 360,000 active; in the data active = inhibition above about 16%, passing the limit was not always enough; inconclusive = no clear call, values can overlap the other calls
SIRT5 block: inhibitors of human sirtuin-5 desuccinylase. Purified SirT5, succinyl-peptide AMC, trypsin-coupled fluorescence. inhibition, % at 15 µM. 1.1% of 330,000 active; in the data active = inhibition above about 15%; inconclusive = no clear call, values can overlap the other calls
ERAP1 inh: ERAP1 (human) enzyme inhibition | inhibition, % at 10.7 µM | Q9NZ08 | 0.15% of 340,000 active | recombinant ERAP1, Leu-AMC fluorescence, 60 min;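 active = mean replicate inhibition of at least 30%, or all replicates individually reaching that 30% level; inactive = mean below 30% and not every replicate reaching it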
E-sel inducer: induces E-selectin expression in human endothelial cells; P16581; HUVEC E-selectin immunofluorescence imaging; normalized: neutral wells 0, TNF-alpha wells 100; activation, % at 7.58 µM; 0.37% of 260,000 active; AID 686992;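 active = mean E-selectin-positive cell signal at least 10% of the positive control, reached in at least 60% of replicates, without over 20% cell loss; inconclusive = no rule given, readout overlaps actives, possibly toxicity-flagged; inactive = the rest, including those meeting only one limit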
Target sequence (P16581 whole entry, looked up): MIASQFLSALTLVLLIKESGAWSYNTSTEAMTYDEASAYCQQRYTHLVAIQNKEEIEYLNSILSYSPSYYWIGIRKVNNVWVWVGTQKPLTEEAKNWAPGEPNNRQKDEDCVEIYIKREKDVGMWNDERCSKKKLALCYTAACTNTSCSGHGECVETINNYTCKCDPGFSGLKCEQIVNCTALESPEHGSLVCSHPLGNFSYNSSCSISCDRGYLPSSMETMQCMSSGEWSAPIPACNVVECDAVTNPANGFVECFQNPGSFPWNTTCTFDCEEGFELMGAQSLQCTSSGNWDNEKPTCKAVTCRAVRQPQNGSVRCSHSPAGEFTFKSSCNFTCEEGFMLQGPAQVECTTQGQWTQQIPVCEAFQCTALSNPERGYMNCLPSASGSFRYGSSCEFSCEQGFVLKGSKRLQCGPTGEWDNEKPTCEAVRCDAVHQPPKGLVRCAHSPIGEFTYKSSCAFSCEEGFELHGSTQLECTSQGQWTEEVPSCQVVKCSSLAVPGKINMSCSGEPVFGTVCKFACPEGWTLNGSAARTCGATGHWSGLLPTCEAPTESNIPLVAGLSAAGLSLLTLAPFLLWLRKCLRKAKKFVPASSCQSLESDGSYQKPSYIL
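material = human umbilical vein endothelial cells (HUVEC), E-selectin induction | quantity = 3,000 cells/well | medium = EGM-2 growth medium on 0.1% gelatin-coated wells | technique = immunofluorescence imaging | read-out basis = % PE-positive cells | control set = TNF-alpha positive control, DMSO neutral control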
DENV2 CPE rescue: DENV2-induced cell death inhibition; CPE inhibition, % at 9.99 µM; DENV2-infected cells, cytopathic effect rescue, plate reader; 1.7% of 350,000 active; in the data active = CPE inhibition above about 20%, passing the limit was not always enough; inconclusive = no clear call, values can overlap the other calls; tested in BHK-21 cells
Large screens that a line does not name were inactive; ! = not confirmed by another sample.

C[C@H]1CCCCO[C@H](CN(C)C(=O)C2CCCCC2)[C@@H](C)CN([C@@H](C)CO)C(=O)c2cc(NC(=O)NC3CCCCC3)ccc2O1	SIRT5 block 15.7!
C[C@@H]1CN([C@H](C)CO)C(=O)c2cc(NS(=O)(=O)c3cccs3)ccc2O[C@@H](C)CCCCO[C@H]1CN(C)Cc1ccc(C(=O)O)cc1	none (no result: PglD DTNB)
O=C(CCNC(=O)OCC1c2ccccc2-c2ccccc21)NOCc1ccccc1	DENV2 CPE rescue 28.5 (no result: E-sel inducer)
COc1ccc(CN2C[C@@H](O)COC[C@H]3O[C@H](CC(=O)N4CCc5ccccc5C4)CC[C@@H]32)cc1	none
O=C(N/N=C/c1c(Cl)cccc1Cl)c1ccccc1F	none (no result: PglD DTNB, E-sel inducer)
C[C@H](CO)N1C[C@H](C)[C@H](CN(C)S(=O)(=O)c2ccccc2)Oc2ncccc2C1=O	none
COCC(=O)N1C[C@H]2[C@@H](c3ccccc31)[C@@H](CO)N2Cc1cc(F)ccc1F	none
Cc1noc(C)c1S(=O)(=O)Nc1ccc2c(c1)CC(=O)N([C@H](C)CO)C[C@@H](C)[C@H](CN(C)Cc1ccccc1)O2	DENV2 CPE rescue 22 (no result: SIRT5 block)
CCOC(=O)CC1C(=O)NCCN1C1CCCC1 (stereo not drawn)	SIRT5 block 20 (no result: PglD DTNB)
CC1CCCCN1C(=O)Cn1c(=O)n(-c2ccc(F)cc2)c(=O)c2sccc21 (stereo not drawn)	none
CN1c2ccc(-c3ccc(F)cc3)cc2[C@H]2[C@H](CCN2C(=O)Cc2ccccn2)[C@H]1CO	none
COC(=O)C1=C(C)N(Cc2cccc(C(F)(F)F)c2)C(=NCc2ccc(OC)cc2)NC1c1ccccc1C(F)(F)F (stereo not drawn)	SIRT5 block 15 (no result: PglD DTNB)
O=C(c1ccncc1)N1CC2(C1)[C@H](c1ccccc1)[C@H](CO)N2CC1CCCC1	none (no result: PglD DTNB)
CC1(C)Cc2ccccc2-c2nc3n(c(=O)c21)CCCS3	none (no result: PglD DTNB, E-sel inducer)
O=C(CSc1nnc(NC(=O)c2ccccc2F)s1)NC1CCCC1	none (no result: E-sel inducer)
N#C[C@@H]1[C@@H](c2ccc(C#Cc3ccccc3F)cc2)[C@H](CO)N1C(=O)C1CCC1	DENV2 CPE rescue 30
COc1ccccc1S(=O)(=O)N1CCN(S(=O)(=O)c2cccs2)CC1	none
Cc1ccc(NC(=O)CN2C(=O)N/C(=C/c3cc(C)n(-c4ccc(C(=O)O)cc4)c3C)C2=O)cc1	SIRT5 block 25.9 (no result: PglD DTNB, E-sel inducer)
C[C@H]1CN([C@@H](C)CO)C(=O)c2cc(NC(=O)CCCCCC(=O)Nc3ccccc3N)ccc2O[C@H]1CN(C)Cc1ccc(-c2ccccc2)cc1	none (no result: PglD DTNB, SIRT5 block, ERAP1 inh, DENV2 CPE rescue)
CSCCC(NC(=O)c1ccc(Cl)cc1Cl)C(=O)OC(C)C(=O)NCc1ccco1 (stereo not drawn)	none
Cc1ccccc1S(=O)(=O)N1CC[C@H]2[C@@H](CO)N(C)c3ccc(Br)cc3[C@H]21	DENV2 CPE rescue 142.6 (no result: SIRT5 block, ERAP1 inh)
Cc1cc(NC(=O)COC(=O)Cn2[nH]c(=O)c3ccccc3c2=O)c([N+](=O)[O-])cc1C	DENV2 CPE rescue 52 (no result: PglD DTNB, SIRT5 block)
C/C=C/c1ccc([C@@H]2[C@H](CO)N(C(=O)Cc3ccncc3)[C@H]2CNC(C)=O)cc1	DENV2 CPE rescue 30.5 (no result: SIRT5 block, ERAP1 inh)
Cc1ccccc1S(=O)(=O)NC(=O)C1(C)CCN1C(=O)CCc1ccccc1 (stereo not drawn)	none (no result: E-sel inducer)
C[N+]1(CC(O)c2ccccc2)CCCCCC1 (stereo not drawn)	ERAP1 inh 43.1 (no result: E-sel inducer)
CCc1nnc(N2C(=O)c3ccccc3C2(O)c2ccccc2)s1 (stereo not drawn)	DENV2 CPE rescue 41.1 (no result: E-sel inducer)
O=C(c1ccncc1)N1CC2(C1)[C@@H](c1ccccc1)[C@@H](CO)N2CC1CCCC1	SIRT5 block 18 (no result: PglD DTNB)
COc1ccc(/C=C/c2nc3ccccc3c(=O)n2-c2cccc(C(=O)O)c2)cc1	SIRT5 block 18.1
O=C(CNC(=O)c1ccc(OC(F)F)cc1)NCc1ccccn1	none
C[C@@H]1CN([C@@H](C)CO)C(=O)Cc2cc(NC(=O)Cn3cnnn3)ccc2O[C@H]1CN(C)C(=O)Nc1ccc(C(F)(F)F)cc1	E-sel inducer 415
C[C@H](CO)N1C[C@H](C)[C@@H](CN(C)C)Oc2ccc(NC(=O)Nc3cccc4ccccc34)cc2CC1=O	DENV2 CPE rescue 38.8
COc1ccc(CN(C)C[C@H]2Oc3ccc(NS(=O)(=O)c4ccc(Cl)cc4)cc3CC(=O)N([C@H](C)CO)C[C@H]2C)cc1	none
CN1c2ccc(Cl)cc2C(=O)NC1c1ccc([N+](=O)[O-])s1 (stereo not drawn)	DENV2 CPE rescue 45 (no result: ERAP1 inh, E-sel inducer)
C[C@H](NC(=O)[C@@H]1[C@@H](CO)[C@@H]2Cn3c(cccc3=O)[C@@H]2N1CC1CCCCC1)c1ccccc1	none (no result: PglD DTNB)
O=S(=O)(c1ccc(NC(=S)N2CCCCC2)cc1)N1CCCCC1	none (no result: PglD DTNB)
CCOc1ccc(C(=O)Nc2ccc(Cl)cn2)cc1Cl	none (no result: SIRT5 block, ERAP1 inh, E-sel inducer, DENV2 CPE rescue)
CCNC(=O)C[C@H]1CC[C@H]2[C@@H](COc3ccc(NC(=O)Nc4cccc(C)c4)cc3C(=O)N2C)O1	none
CC(C)(C)OC(=O)N1O[C@H]2C=C[C@@H]1C2	none (no result: PglD DTNB, SIRT5 block)
O=S(=O)(c1ccccc1)[C@@]1(c2ccccc2)C[C@@H]2ON=C(c3cccc(Br)c3)[C@@H]2C1	none (no result: SIRT5 block, DENV2 CPE rescue)
CCOP(=O)(OCC)C(Nc1cccc([N+](=O)[O-])c1)c1ccc(OC)cc1 (stereo not drawn)	none
C[C@H](CO)N1C[C@H](C)[C@@H](CN(C)C(=O)C2CCCCC2)OCCCC[C@H](C)Oc2ccc(NC(=O)Nc3ccc(F)cc3)cc2C1=O	SIRT5 block 21.9
N#Cc1ccc(-c2ccc3c(c2)[C@H]2[C@H](CCN2C(=O)C2CCC2)[C@H](CO)N3)cc1	DENV2 CPE rescue 34.9 (no result: PglD DTNB)
COc1ccccc1NC(=O)Cn1cnc2c(nc3n2CCCCC3)c1=O	none (no result: E-sel inducer)
CC(=O)N[C@@H]1CC[C@H](CCNC(=O)C2CCCC2)O[C@H]1CO	DENV2 CPE rescue 90
COc1ccc(-c2nc(CS(=O)CC(=O)NC3CCCC(C)C3C)c(C)o2)cc1OC (stereo not drawn)	none (no result: E-sel inducer)
CC(C)c1cc(-c2cc(C(=O)NCc3ccccc3)on2)nc(NC2CCCC2)n1	DENV2 CPE rescue 22.0
CC(OC(=O)C1=COCCO1)C(=O)Nc1ccc(Cl)cn1 (stereo not drawn)	DENV2 CPE rescue 70
CC1(C)CC2CC(C)(CN2C(=O)c2ccc([N+](=O)[O-])cc2)C1 (stereo not drawn)	SIRT5 block 21.2 (no result: PglD DTNB)
CCN(CC)C(=O)c1cn(CCC#N)nc1-c1ccc2ccccc2c1	none
COc1ccc(CN2C(=O)CCC2(C)c2nnnn2Cc2ccccc2)cc1OC (stereo not drawn)	none (no result: PglD DTNB, SIRT5 block)
